RGS4 act – RGS4 potentiation or activation; B-score at 10 µM; AID 463111; actives 0.92% (n = 310,000); HEK293 M3R/inducible RGS4, carbachol calcium flux Fluo4; stronger effect = lower value;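 active = B-score of the integrated calcium signal more than 4 SD below the library mean, with starting fluorescence not abnormally high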;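 note: negative B-score means reduced calcium response which marks RGS4 activation or potentiation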
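test system = M3R-expressing HEK293 line, RGS4 induced by doxycycline | probe or stimulus = carbachol at ECmax as muscarinic agonist stimulus | timing = dye loading 30 min 37 °C, buffer rest 30 min RT | signal = calcium dye Fluo4 fluorescence | evaluation = B score from integrated fluorescence ratio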
MrgX1 PAM – allosterically activates human MrgX1 receptor signaling; MrgX1-HEK293, Fluo-4 calcium flux, FDSS; stronger effect = higher value; AID 588675; B-score at 10 µM; actives 0.63% (n = 310,000);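 active = plate-corrected calcium response at least 3 library SD above typical, normal starting fluorescence, not activating the receptor alone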;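 note: compound read alongside a low EC10 to EC30 dose of BAM8-22 agonist; peak minus trough fluorescence over baseline measured at the second addition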
Target sequence (Q96LB2 whole entry, looked up): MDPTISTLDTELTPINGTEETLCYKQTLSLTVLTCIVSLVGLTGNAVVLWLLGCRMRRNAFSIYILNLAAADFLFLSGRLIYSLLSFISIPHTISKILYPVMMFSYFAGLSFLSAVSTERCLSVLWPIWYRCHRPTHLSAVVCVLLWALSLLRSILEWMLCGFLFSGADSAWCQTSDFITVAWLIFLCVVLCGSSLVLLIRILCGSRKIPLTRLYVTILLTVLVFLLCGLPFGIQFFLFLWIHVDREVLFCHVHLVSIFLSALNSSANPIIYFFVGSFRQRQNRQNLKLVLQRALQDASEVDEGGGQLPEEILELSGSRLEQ
MrgX1 agonist – agonists of human MrgX1 receptor | MrgX1-HEK293 cells, Fluo-4 calcium fluorescence, agonist mode; stronger effect = higher value | Q96LB2 | AID 588627 | actives 0.44% (n = 310,000) | B-score at 10 µM;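 active = calcium response B-score plate-corrected fluorescence ratio at least 3 library SD, with starting fluorescence B-score inside 5 SD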
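Assay system: MrgX1-expressing HEK293 cells / Amount: fifteen thousand cells per well / Doses: test compound in the initial addition of three / Timing: cells plated overnight, dye loaded 0.5 h 37 °C, 0.5 h room temperature / Technique: kinetic calcium dye fluorescence, Fluo-4 NW / Control set: positive and negative controls per plate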
MrgX1 antag – human MrgX1 receptor antagonism, primary screen; AID 588676; MRGX1-HEK293 calcium flux, Fluo-4, BAM8-22 antagonism; stronger effect = lower value; actives 1.3% (n = 310,000); B-score at 10 µM; Q96LB2;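 active = calcium-response B-score plate-corrected more than 3 library SD below zero, starting fluorescence within 5 deviations, no agonist response on first addition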;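 note: peak minus trough fluorescence over baseline after final BAM8-22 challenge near maximal dose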
RGS4 inh – inhibitors of human RGS4. P49798. HEK293 M3R/RGS4 inducible, Fluo-4 calcium flux; stronger effect = higher value; triggered by carbachol at its EC20. B-score at 10 µM. actives 0.45% (n = 310,000). AID 463165;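 active = B-score, a plate-corrected calcium signal, over three deviations above library mean, with baseline fluorescence within five deviations of library mean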;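 note: RGS4 expression induced by doxycycline in cells with stable M3 receptor; B-score is computed from the integrated fluorescence ratio over baseline after carbachol; higher B-score means a larger calcium signal and so more RGS4 inhibition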
Target sequence (P49798 whole entry, looked up): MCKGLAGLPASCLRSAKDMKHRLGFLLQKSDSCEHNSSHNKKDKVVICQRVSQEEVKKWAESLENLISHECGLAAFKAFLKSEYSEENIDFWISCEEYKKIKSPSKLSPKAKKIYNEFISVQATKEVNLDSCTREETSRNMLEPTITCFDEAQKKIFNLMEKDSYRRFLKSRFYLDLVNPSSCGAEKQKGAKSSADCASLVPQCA
MrgX1 ag confirm – human MrgX1 agonism, re-confirmation screen | actives 78% (n = 600) | MrgX1-HEK293, Fluo-4 calcium fluorescence, FDSS | AID 602412 | shares compounds with MrgX1 agonist | activation, % at 10 µM;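 active = calcium signal rise, corrected for plate position, at least 3 library SD high, with starting brightness within 5 such deviations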
HEK293 Ca flux – counter-screen for MrgX1 antagonists: effect in parental HEK293 cells; shares compounds with MrgX1 antag; Fluo-4 calcium fluorescence, FDSS; fluorescence ratio F(max-min)/F0 at 10 µM; actives 2% (n = 4,000); AID 624111;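 active = duplicate-averaged calcium fluorescence ratio at least three times the standard deviation of buffer wells, a nonspecific response in parental cells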
HEK293 Ca counter – MrgX1 allosteric activator counter-screen hit in parental HEK293 cells. shares compounds with MrgX1 antag. actives 0.4% (n = 4,000). fluorescence ratio F(max-min)/F0 at 10 µM. parental HEK293 calcium flux, Fluo-4 fluorescence ratio; stronger effect = higher value;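 active = calcium fluorescence ratio, averaged over duplicates, at least 3 SD of the buffer-well ratio, meaning a nonspecific response in receptor-free cells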;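 note: untransfected parental HEK293 lacking MrgX1 used as counterscreen for MrgX1 allosteric activators; fluorescence change taken during the second addition on a kinetic imager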
HEK293 Ca cntr2 – activity in parental HEK293 cells lacking MrgX1 receptor. shares compounds with MrgX1 antag. Fluo-4 calcium fluorescence (FDSS); stronger effect = higher value. fluorescence ratio F(max-min)/F0 at 10 µM. actives 8.7% (n = 4,000). AID 624115;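 active = calcium fluorescence ratio at least three times the spread of buffer wells, meaning a non-specific response in parental cells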
The depositor's hits bear a star; i = inactive; . = not tested or not shown. An excerpt weighted towards active compounds, which were near 3.5% of everything screened.

SMILES | RGS4 act | MrgX1 PAM | MrgX1 agonist | MrgX1 antag | RGS4 inh | MrgX1 ag confirm | HEK293 Ca flux | HEK293 Ca counter | HEK293 Ca cntr2
Fc1cccc(NCCc2c[nH]c3ccccc23)n1 | i | i | 28* | i | i | 116%* | i | i | i
O=C(O)c1cnn(-c2nc(-c3cccc(F)c3)cs2)c1C(F)(F)F | i | i | 48* | i | i | 156%* | i | i | i
O=C(CN1CCCCCC1)Nc1ccccc1C(=O)Nc1ccccc1 | i | i | i | i | i | . | . | . | .
CC(C)Oc1ccc(C(=O)CCN2CCOCC2)cc1 | i | i | 65* | i | i | i | i | i | i
COc1cc(SC)ccc1C(=O)Nc1ccc(Cl)cn1 | i | i | 40* | i | i | i | i | i | i
O=S(=O)(c1cccc(F)c1)N1CCN(C(=S)NCC2CCCO2)CC1 (stereo not given) | i | i | i | i | i | . | . | . | .
O=C(c1ccc2c(c1)OCO2)N1CCN(c2ccc(Cl)cc2)CC1 | i | i | i | i | i | . | . | . | .
Cc1ccc(-n2c(CCC(=O)O)ccc2-c2cccs2)cc1C | i | i | 29* | i | i | 216%* | i | i | i
O=C(COc1ccccc1)NCC(=O)Nc1cccc(S(=O)(=O)NC2=NCCC2)c1 | i | i | i | i | i | . | . | . | .
COCCn1c(C)cc(C(=O)CSc2nc(C)c(C)c(C)n2)c1C | i | i | i | i | i | . | . | . | .
Cc1ccc(N(CCC#N)C(=O)COC(=O)c2ccccn2)cc1 | i | i | i | i | i | . | . | . | .
COc1cccc(-n2c(SCC(=O)NCC3CCCO3)nc3c([nH]c4ccccc43)c2=O)c1 (stereo not given) | i | i | 30* | i | i | 99%* | i | i | i
Clc1cccc(Cl)c1CO/N=C/c1cccs1 | i | i | i | i | i | . | . | . | .
CCC(=O)N(CCc1ccccc1)Cc1cc2ccc(OC)cc2[nH]c1=O | i | i | i | i | i | . | . | . | .
COc1cc(C(=O)NCC(=O)OCc2ccccc2Cl)cc(OC)c1OC | i | i | i | i | i | . | . | . | .
COC(=O)c1c(Cl)c2n3ccccc3c(C)c(-c3ccccc3)c-2c1C(=O)OC | i | i | 27* | i | i | i | i | i | i
CCCN(c1ccccc1F)S(=O)(=O)c1c[nH]c(C(=O)OC)c1 | i | i | i | i | i | . | . | . | .
Cc1ccc(S(=O)(=O)N2CCOC23CCN(C(=O)C(=O)NCCC(C)C)CC3)cc1 | i | i | i | i | i | . | . | . | .
COc1ccc(N(CC(=O)Nc2cc(C)ccc2C)S(=O)(=O)c2c(C)[nH]c(=O)[nH]c2=O)cc1 | i | i | i | i | i | . | . | . | .
COC(=O)c1cc(CSC(=N)N)ccc1OCCC(C)C | i | i | 37* | i | i | 200%* | i | i | i
Cc1cc(C)nc(/N=C(\N)Nc2ccc(OCCC(C)C)cc2)n1 | i | i | 118* | i | i | 599%* | i | i | 124*
Cc1cccc(CCN2C(Nc3ccccc3)=NC[C@@H]2CC(C)C)c1 | . | i | 114* | i | . | 586%* | i | i | 101*
CC(C)C[C@H]1CN=C(Nc2ccccc2)N1CCc1ccc(F)cc1 | . | i | 120* | i | . | 575%* | i | i | 106*
COc1ccc(N=Cc2sc(O)c3ccccc23)cc1 | i | i | 44* | i | i | i | 0.57* | i | 121*
NC(=O)c1cc([N+](=O)[O-])ccc1NCC1CCCCC1 | . | i | i | i | . | . | . | . | .
SMILES | RGS4 act | MrgX1 PAM | MrgX1 agonist | MrgX1 antag | RGS4 inh | MrgX1 ag confirm | HEK293 Ca flux | HEK293 Ca counter | HEK293 Ca cntr2
Fc1ccc(CCNC(=S)Nc2ccc(F)c(Cl)c2)cc1 | i | i | 30* | i | i | 150%* | i | i | i
CCOC(=O)C1=C(CS(=O)(=O)c2ccc(Cl)cc2)NC(=O)NC1c1ccc(O)c(OC)c1 (stereo not given) | i | i | i | i | i | . | . | . | .
COc1ccc(C(=O)NNC(=S)NC(=O)c2cccs2)cc1 | i | i | 122* | i | i | 339%* | i | i | 94*
O=C(c1ccc(Cl)cc1)N1CCCOC1 | i | i | 50* | i | i | i | i | i | i
COc1ccc2c(c1)cc1n2CCN=C1N | i | i | 31* | i | i | 138%* | i | i | i
CSc1ncccc1C(=O)NCCc1ccc(S(N)(=O)=O)cc1 | i | i | 33* | i | i | i | i | i | i
Cn1cnnc1Sc1ccc(/C=C/C(=O)c2ccc(O)cc2)cc1[N+](=O)[O-] | i | i | i | i | i | . | . | . | .
Fc1ccc2[nH]c3c(NCc4ccccc4)ncnc3c2c1 | i | i | 38* | i | i | 251%* | i | i | 54*
O=C1CC(O)(C(F)(F)F)Oc2c1ccc1ccccc21 (stereo not given) | i | i | 90* | i | i | 565%* | i | i | 103*
COc1ccc2c(c1)nc(N)n2Cc1ccccc1 | i | i | 49* | i | i | 233%* | i | i | i
Cc1cc(C)c(C(=O)COC(=O)C2CCN(c3ccc(C(F)(F)F)cn3)CC2)cc1C | i | i | i | i | i | . | . | . | .
Cc1ccccc1OCC(=O)Nc1ccc(N2CCN(C(=O)c3ccco3)CC2)cc1 | i | i | i | i | i | . | . | . | .
COc1ccc(NC(=O)COC(=O)CCOc2ccccc2C)cc1Cl | i | i | i | i | i | . | . | . | .
CC(=O)Cc1nsc(NC(=O)c2oc(-c3ccccc3Cl)cc2C)n1 | i | i | 36* | i | i | 112%* | i | i | i
O=C(Nc1nnc(-c2ccccn2)o1)c1cccc(Br)c1 | i | i | 29* | i | i | 111%* | i | i | i
Cc1cc(C)nc(/N=C(\N)Nc2ccc(C(C)C)cc2)n1 | i | i | 32* | i | i | 119%* | i | i | i
CCOC(=O)c1cnn2c(C)cc(-c3ccc(F)cc3)nc12 | i | i | 26* | i | i | i | i | i | i

High-throughput results as filed in PubChem BioAssay.
